# Test results published in PubChem BioAssay AID602345 (The Scripps Research Institute Molecular Screening Center, 2012).
# Active and inactive are the calls of the source.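 Rule for the calls: active = macrophage DAGL beta lipase probe labeling falls at least half after a 5 mg/kg dose in mice; inactive = 5 mg/kg yields less than half inhibition.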
# Molecular target: Diacylglycerol lipase-beta (Mus musculus) (UniProt Q91WC9)
# Assay: in vivo DAGLb inhibition in mouse macrophages, late-stage follow-up, in vivo study, gel ABPP, in-gel fluorescence, peritoneal macrophages (AID 602345)
# Settings: C57 mice i.p., peritoneal macrophage DAGLb, gel ABPP HT-01
# Summary of the method: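 Assay system: DAGLb in peritoneal macrophage membranes from thioglycollate-elicited C57 mice / Amount: macrophage membrane fraction at 1 mg/mL protein / Timing: 4 h in vivo exposure, 30 min probe step at 37 °C / Benchmarks: vehicle-only mice / Measured by: in-gel fluorescence scanning after SDS-PAGE separation / Replicates: two mice per dose group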
# Diacylglycerol lipase-beta (Mus musculus), sequence (Q91WC9 whole entry, looked up): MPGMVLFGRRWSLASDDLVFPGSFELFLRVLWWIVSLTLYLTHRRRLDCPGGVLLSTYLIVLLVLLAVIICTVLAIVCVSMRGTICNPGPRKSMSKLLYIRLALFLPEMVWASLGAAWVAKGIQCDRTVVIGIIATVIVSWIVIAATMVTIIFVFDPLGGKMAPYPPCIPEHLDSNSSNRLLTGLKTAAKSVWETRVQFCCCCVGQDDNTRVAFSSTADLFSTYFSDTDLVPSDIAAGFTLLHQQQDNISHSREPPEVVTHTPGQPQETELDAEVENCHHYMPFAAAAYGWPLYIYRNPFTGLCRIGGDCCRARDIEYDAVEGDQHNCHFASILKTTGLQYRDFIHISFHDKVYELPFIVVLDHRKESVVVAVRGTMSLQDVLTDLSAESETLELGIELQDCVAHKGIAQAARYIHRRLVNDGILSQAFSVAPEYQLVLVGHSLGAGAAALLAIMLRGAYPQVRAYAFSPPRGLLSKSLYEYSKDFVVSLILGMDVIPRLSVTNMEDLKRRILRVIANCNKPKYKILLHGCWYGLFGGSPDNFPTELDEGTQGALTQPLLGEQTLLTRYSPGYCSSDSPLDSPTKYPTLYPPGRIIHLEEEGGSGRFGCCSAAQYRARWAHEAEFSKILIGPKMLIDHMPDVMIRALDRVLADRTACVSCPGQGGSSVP
row,SMILES,outcome
1,O=C(N1CCCCC1Cc1ccccc1)n1cc(-c2ccc(-c3ccccc3C(F)(F)F)cc2)nn1 (stereo not drawn),active
2,COc1ccccc1-c1ccc(-c2cn(C(=O)N3CCCCC3Cc3ccccc3)nn2)cc1 (stereo not drawn),active
3,O=C(N1CCCCC1Cc1ccccc1)n1cc(-c2ccc(-c3ccccc3)cc2)nn1 (stereo not drawn),active
